Paper PMC3619423 (Experimental eye research, 2013)
Entries after “also recorded” stand apart in the source; their conditions may differ. No end group written: not given here.

What was measured:
[1] = test system: bovine lens protease-rich fraction; experiment: Hydrolysis of MCA-62-70 substrate by lens protease in the presence of inhibitors; format: biochemical; conditions: for inhibition of MCA-62-70 hydrolysis: pre-incubated 30 min at 37 °C
[2] = test system: Arg-MCA hydrolyzing activity (aminopeptidase activity); experiment: Arg-MCA hydrolysis; format: biochemical, bovine
[3] = protease-rich human; conditions: 37 °C, up to 5 h
[4] = test system: bovine lens extracts (outer cortical, inner cortical, nuclear); experiment: MCA-62-70 hydrolytic activity in regions of bovine lens; format: biochemical; conditions: 1 mg protein extract, 37 °C
How it was run: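 Decapsulated bovine lenses stirred at 4 °C in 50 mM sodium phosphate, 150 mM NaCl, pH 7.2, dissolving outer cortex (about a third of wet weight), then inner cortex (about a third); remaining nucleus homogenised. Each fraction centrifuged 30,000 × g, 30 min; supernatant (1 mg protein) incubated with 25 μg MCA-62-70, 2 h, 37 °C; fluorescence read before and after (ex 326, em 398 nm).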

[5] = test system: human lens extracts (cortical, nuclear); experiment: MCA-62-70 hydrolytic activity in human lenses of different age; format: biochemical; conditions: for total protease activity (MCA-62-70 hydrolyzed): water-soluble proteins
How it was run: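 Cortical and nuclear regions of frozen young, middle-aged and old human lenses separated by dissection; water-soluble extracts (1 mg protein) incubated with 25 μg MCA-62-70 substrate, 2 h, 37 °C. Fluorescence read before and after (ex 326, em 398 nm). Amount hydrolysed taken from a standard curve of trypsin-digested substrate; average ± SE of four independent experiments; one-way ANOVA with Tukey's test.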

[6] = test system: peptidase-rich fraction of bovine lens extract
[7] = bovine, 37 °C
[8] = bovine lens extract containing 5 mg protein; conditions: 37 °C, up to 16 h

With `O=c1oc(Cl)c(Cl)c2ccccc12` [3,4-DCI] as the compound, how does the “inhibition of MCA-62-70 hydrolysis” value ([1]; 500 μM) read?
Its value is “up to 85%”.

Which “inhibition of Arg-MCA hydrolyzing activity (aminopeptidase activity)” value ([2]; protease preparation treated with bestatin) does the source give for `CC(C)C[C@H](NC(=O)[C@@H](O)[C@H](N)Cc1ccccc1)C(=O)O` [Bestatin, reference compound] here?
The value was “complete inhibition”.

Which “inhibition of MCA-62-70 hydrolysis” value ([1]; concentration not given) does the source give for `O=C(O)CN(CCN(CC(=O)O)CC(=O)O)CC(=O)O` [EDTA, ethylene diamine tetraacetic acid] here?
Its value is 50%.

With `O=C(O)CN(CCOCCOCCN(CC(=O)O)CC(=O)O)CC(=O)O` [EGTA, ethylene glycol tetraacetic acid] as the compound, how does the “inhibition of MCA-62-70 hydrolysis” value ([1]; concentration not given) read?
The value was 50%.

Which “Relative activity (%)” value [1] does the source give for `NC(=O)CI` [Iodoacetamide] here?
The value was 97%.

With MCA-SEVRSDRD[Lys(Dnp)]RR-NH2 as the compound, how does the fragment found [3] read?
Its fragment found is “MCA-62-68 (MCA-SEVRSDR); also recorded: MCA-62-65 (MCA-SEVR); also recorded: MCA-62-66 (MCA-SEVRS), major”.

For “MCA-SEVRSDRD[Lys(Dnp)]RR-NH2 [MCA-62-70]”, which “enzymatic activity (MCA-62-70 hydrolysis)” value ([4]; bovine lens inner cortex) is on record?
The value was 0.10 ± 0.01 nmoles/hr/mg protein.

And the “enzymatic activity (MCA-62-70 hydrolysis)” value ([4]; bovine lens nuclear region)?
The value was 0.04 ± 0.003 nmoles/hr/mg protein.

And the “enzymatic activity (MCA-62-70 hydrolysis)” value ([4]; bovine lens outer cortical region)?
The value was 0.58 ± 0.04 nmoles/hr/mg protein.

What about the “share of total lens enzymatic activity in the cortical region” value ([5]; human lens cortical region, all age groups) of the same compound?
The value was ~90%.

And the “total protease activity (MCA-62-70 hydrolyzed)” value (“total protease activity” below) ([5]; middle-aged (40 ± 2 years) human lenses)?
The value was 7.26 ± 0.83 n moles/h.

What about the “total protease activity” value ([5]; older (60 ± 2 years) human lenses) of the same compound?
Its value is 5.49 ± 0.29 nmol/h.

And the “total protease activity” value ([5]; young (20 ± 2 years) human lenses)?
Its value is 8.84 ± 0.96 nmol/h.

Which results are given for RPPGFSPFR [bradykinin, Bradykinin]?
hydrolysis after 2 h [6]: complete hydrolysis; slowing of hydrolysis rate versus peptide incubated alone [6]: 40%

With SDRDKFVIFLDVKHF as the compound, how does the not cleaved [7] read?
The not cleaved was “αA-66-80 was not hydrolyzed”.

Which fragment found [8] does the source give for Succinyl-DVKHFSPEDK-Biotin here?
Its fragment found is “αA-76-78; also recorded: αA-76-80; also recorded: αA-76-82, major”.

Which fragment found [8] does the source give for Succinyl-ISEVRSDRDK-Biotin here?
Its fragment found is “αA-61-65; also recorded: αA-61-66”.

With “α-crystallin: bovine lens α-crystallin, molecular chaperone protein added to the peptidase incubations” as the compound, how does the “increase of Arg-MCA hydrolysis by peptidase-rich bovine lens fraction” value ([2]; addition of 12.5 nmoles α-crystallin, data not shown) read?
The value was ~4 fold.
